For experiment [1], the target named is T1, Gonadotropin-releasing hormone receptor (Rattus norvegicus) (UniProt P30969).
T1 sequence (whole entry): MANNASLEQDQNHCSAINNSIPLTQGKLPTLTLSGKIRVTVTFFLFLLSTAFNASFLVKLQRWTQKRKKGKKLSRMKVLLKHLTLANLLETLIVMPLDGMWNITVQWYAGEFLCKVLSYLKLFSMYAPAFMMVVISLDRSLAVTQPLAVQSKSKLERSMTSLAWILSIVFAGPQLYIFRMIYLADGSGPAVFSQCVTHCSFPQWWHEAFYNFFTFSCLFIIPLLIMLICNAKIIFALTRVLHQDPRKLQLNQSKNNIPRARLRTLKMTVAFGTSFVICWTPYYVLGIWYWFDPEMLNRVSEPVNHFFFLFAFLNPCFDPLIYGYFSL
Description: In vitro antagonistic activity against LH release in rat pituitary cells for control. Type of experiment: functional, cell-based. Conditions: Pituitary gland cell. An outline of the steps: (§1)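 Anterior pituitaries from female Sprague-Dawley rats (240-260 g, 18 rats) were minced and dispersed in Gey's solution with trypsin, DNase I and LBBI. Cells were plated in DMEM with 0.45% glucose, 25 mM HEPES, serum, T and 100 nM dexamethasone at about 3.0 × 10^5 cells/mL and cultured 4 days at 37 °C in 8% CO2. Cells were then exposed to antagonist plus 1 ng LHRH in Gey's solution with 0.3% glucose for 2 h. LH in the medium was measured by RIA as ng/mL of RP-3.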

Experiment [2] has as its target T1, Gonadotropin-releasing hormone receptor (Rattus norvegicus). Description: In vitro inhibition of LH release was determined in rat pituitary cells at a dose of 0.03 ug of analogue and 1 ng of LHRH. The format is functional, cell-based. Conditions: Pituitary gland cell. An outline of the steps:
as §1

For the next experiment, the species on record is Rattus norvegicus. Description: In vitro inhibition of LH release in rat pituitary cells at a dose of 1 ng LHRH in absence of the compound. Type of experiment: functional, Pituitary gland cell. On the set-up: unit: ng/mL. An outline of the steps: as §1
The target in experiment [3] is T1, Gonadotropin-releasing hormone receptor (Rattus norvegicus). Description: In vitro inhibition of LH release in rat pituitary cells at a dose of 1 ug of analogue and 1 ng of LHRH. The format is functional, cell-based. Conditions: Pituitary gland cell. An outline of the steps: as §1
For experiment [4] the target is unchanged. Description: In vitro inhibition of LH release was determined in rat pituitary cells at a dose of 0.3 ug of analogue and 1 ng of LHRH. The format is functional, cell-based. Conditions: Pituitary gland cell. An outline of the steps: as §1
The target is the same in experiment [5]. Description: In vitro inhibition of LH release was determined in rat pituitary cells at a dose of 0.1 ug of analogue and 1 ng of LHRH. The format is functional, cell-based. Conditions: Pituitary gland cell. The method, boiled down:
as §1

For experiment [6] the target is unchanged. Description: In vitro inhibition of LH release determined in rat pituitary cells at a dose of 3 ug of analogue and 1 ng of LHRH. The format is functional, cell-based. Conditions: Pituitary gland cell. The method, boiled down: as §1
Experiment [7] shares this target. Description: In vitro inhibition of LH release was determined in rat pituitary cells at a dose of 30 ug of analogue and 1 ng of LHRH. Conditions: Pituitary gland cell. Type of experiment: functional, cell-based. The method, boiled down:
as §1

Experiment [8] has the same target. Description: In vitro inhibition of LH release was determined in rat pituitary cells at a dose of 10 ug of analogue and 1 ng of LHRH. Type of experiment: functional, cell-based. The note with it: Pituitary gland cell. An outline of the steps: as §1

Square brackets hold non-standard residues; d marks the D form. Peptide text beside a SMILES is read from it. 2Nal = N[C@@H](Cc1ccc2ccccc2c1)C(=O)O

As to `CCNC(=O)[C@@H]1CCCN1C(=O)[C@H](CCCN=C(N)N)NC(=O)[C@H](CC(C)C)NC(=O)[C@@H](Cc1c[nH]c2ccccc12)NC(=O)[C@H](Cc1ccc(O)cc1)NC(=O)[C@H](CO)NC(=O)[C@@H](Cc1ccc2ccccc2c1)NC(C)=O`, the Activity was found to be 2.1 in [1]; 85 in experiment [2]; 149 in the experiment filed under Rattus norvegicus; 2 in [3]; 10 in [4]; 40 in [5].
In the case of `CC(=O)N[C@H](Cc1ccc2ccccc2c1)C(=O)N[C@@H](CO)C(=O)N[C@@H](Cc1ccc(O)cc1)C(=O)N[C@H](Cc1ccc2ccccc2c1)C(=O)N[C@@H](CC(C)C)C(=O)N[C@@H](CCCN=C(N)N)C(=O)N1CCC[C@H]1C(N)=O`, the Activity is 3 in experiment [6]; 4.1 in experiment [1]; 154 in experiment [2]; 167 in the experiment filed under Rattus norvegicus; 4 in experiment [3]; 13 in experiment [4]. This compound yielded an Activity in [5] of 74.
Take `CCNC(=O)[C@@H]1CCCN1C(=O)[C@H](CCCN=C(N)N)NC(=O)[C@H](CC(C)C)NC(=O)[C@@H](Cc1cccnc1)NC(=O)[C@H](Cc1ccc(O)cc1)NC(=O)[C@H](CO)NC(=O)[C@@H](Cc1ccc2ccccc2c1)NC(C)=O`: the Activity in experiment [6] worked out at 14; in experiment [1] it was 9; in the experiment filed under Rattus norvegicus, 279; in experiment [3], 34; in experiment [4], 69; in experiment [5], 134.
Consider `CC(=O)N[C@H](Cc1ccc2ccccc2c1)C(=O)N[C@@H](CO)C(=O)N[C@@H](Cc1ccc(O)cc1)C(=O)N[C@H](Cc1ccc2ccccc2c1)C(=O)N[C@@H](CC(C)C)C(=O)N[C@@H](CCCN=C(N)N)C(=O)N1CCC[C@H]1C(=O)NCC(N)=O`, for which the Activity in [6] is 45; in [1], 3.8; in the experiment filed under Rattus norvegicus, 132; in experiment [3], 50; in [4] it was 112; in experiment [5], 157.
Regarding `CC(=O)N[C@H](Cc1ccc2ccccc2c1)C(=O)N[C@@H](CO)C(=O)N[C@@H](CCCCNC(=O)c1ccccn1)C(=O)N[C@H](CCCCNC(=O)c1ccccn1)C(=O)N[C@@H](CC(C)C)C(=O)N[C@@H](CCCN=C(N)N)C(=O)N1CCC[C@H]1C(=O)N[C@H](C)C(N)=O`, the Activity was found to be 8 in [6]; 7.2 in experiment [1]; 224 in the experiment filed under Rattus norvegicus; 26 in experiment [3]; 60 in [4]; 118 in experiment [5].
As for `CC(=O)N[C@H](Cc1ccc2ccccc2c1)C(=O)N[C@@H](CO)C(=O)N[C@@H](Cc1ccc(O)cc1)C(=O)N[C@H](CCCCNC(=O)c1ccccn1)C(=O)N[C@@H](CC(C)C)C(=O)N[C@@H](CCCN=C(N)N)C(=O)N1CCC[C@H]1C(=O)N[C@H](C)C(N)=O`, the Activity in experiment [6] worked out at 29; in experiment [1], 6.3; in the experiment filed under Rattus norvegicus it was 241; in experiment [3], 67; in [4], 154; in experiment [5] it was 201.
`CCNC(=O)[C@@H]1CCCN1C(=O)[C@H](CCCCNC(C)C)NC(=O)[C@H](CC(C)C)NC(=O)[C@@H](CCCCNC(=O)c1ccccn1)NC(=O)[C@H](Cc1ccc(O)cc1)NC(=O)[C@H](CO)NC(=O)[C@@H](Cc1ccc2ccccc2c1)NC(C)=O`: the Activity in the experiment filed under Rattus norvegicus is 151.
Compound `CCNC(=O)[C@@H]1CCCN1C(=O)[C@H](CCCN=C(N)N)NC(=O)[C@H](CC(C)C)NC(=O)[C@@H](CCCCNC(=O)c1ccccn1)NC(=O)[C@H](CCCCNC(=O)c1ccccn1)NC(=O)[C@H](CO)NC(=O)[C@@H](Cc1ccc2ccccc2c1)NC(C)=O` had an Activity in the experiment listed under Rattus norvegicus of 149.
Same read-out and setting: next, `CC(=O)N[C@H](Cc1ccc2ccccc2c1)C(=O)N[C@@H](CO)C(=O)N[C@@H](Cc1ccc(O)cc1)C(=O)N[C@H](Cc1cccnc1)C(=O)N[C@@H](CC(C)C)C(=O)N[C@@H](CCCN=C(N)N)C(=O)N1CCC[C@H]1C(=O)N[C@H](C)C(N)=O`: 251.
As for `CC(=O)N[C@@H](Cc1ccc2ccccc2c1)C(=O)N[C@@H](CO)C(=O)N[C@@H](Cc1ccc(O)cc1)C(=O)N[C@@H](Cc1cccnc1)C(=O)N[C@@H](CC(C)C)C(=O)N[C@@H](CCCN=C(N)N)C(=O)N1CCC[C@H]1C(=O)N[C@H](C)C(N)=O`, the Activity in experiment [6] was 11; in [1], 4.8; in [3], 33; in experiment [4], 72; in experiment [5], 112.
As to `CCNC(=O)[C@@H]1CCCN1C(=O)C(CCCN=C(N)N)NC(=O)[C@H](CC(C)C)NC(=O)[C@H](CCCCNC(=O)c1ccccn1)NC(=O)C(CCCCNC(=O)c1ccccn1)NC(=O)[C@H](CO)NC(=O)[C@H](Cc1ccc2ccccc2c1)NC(C)=O` (stereo not given in full), the Activity in experiment [1] was determined as 2.1; in experiment [2], 108; in [3], 8; in [4] it was 27; in experiment [5] it was 72.
For the compound `CCNC(=O)[C@@H]1CCCN1C(=O)[C@H](CCCCNC(C)C)NC(=O)[C@H](CC(C)C)NC(=O)[C@H](CCCCNC(=O)c1ccccn1)NC(=O)[C@H](Cc1ccc(O)cc1)NC(=O)[C@H](CO)NC(=O)[C@H](Cc1ccc2ccccc2c1)NC(C)=O`, the Activity was found to be 3.5 in experiment [1]; 194 in experiment [2]; 118 in [3]; 157 in experiment [4]; 200 in experiment [5].
Take `CCNC(=O)[C@@H]1CCCN1C(=O)[C@H](CC(C)C)NC(=O)[C@H](Cc1ccc2ccccc2c1)NC(=O)[C@H](Cc1ccc(O)cc1)NC(=O)[C@H](CO)NC(=O)[C@H](Cc1ccc2ccccc2c1)NC(C)=O` (Ac-[2Nal]SY[2Nal]LP-NHEt): the Activity came to 151 in experiment [6]; 3.1 in [1]; 11 in experiment [7]; 55 in [8]; 145 in the experiment listed under Rattus norvegicus; 155 in experiment [3]. In [4], this compound showed an Activity of 148.
In the case of `CC(=O)N[C@@H](Cc1ccc2ccccc2c1)C(=O)N[C@@H](CO)C(=O)N[C@@H](Cc1ccc2ccccc2c1)C(=O)N[C@@H](CC(C)C)C(=O)N[C@@H](CCCN=C(N)N)C(=O)N1CCC[C@H]1C(=O)N[C@@H](C)C(N)=O` (Ac-[2Nal]S[2Nal]LRPA-NH2), the Activity in experiment [6] came out at 4; in [1], 2.3; in the experiment filed under Rattus norvegicus, 155; in experiment [3], 13; in [4], 37; in experiment [5], 117.
Turning to `CC(=O)NC(Cc1ccc2ccccc2c1)C(=O)N[C@@H](CO)C(=O)N[C@@H](Cc1ccc(O)cc1)C(=O)NC(Cc1ccc2ccccc2c1)C(=O)N[C@@H](CC(C)C)C(=O)N[C@@H](CCCCNC(C)C)C(=O)N1CCC[C@H]1C(=O)N[C@H](C)C(N)=O` (stereo in doubt), the Activity turned out to be 23 in experiment [6]; 2.1 in experiment [1]; 127 in experiment [2]; 149 in the experiment listed under Rattus norvegicus; 55 in [3]; 104 in [4]. This compound also came in with an Activity in [5] of 135.
As to `CC(C)C[C@H](NC(=O)C(Cc1ccc2ccccc2c1)NC(=O)[C@H](Cc1ccc(O)cc1)NC(=O)[C@H](CO)NC(=O)[C@H](Cc1cccnc1)NC(=O)[C@H](Cc1ccc(Cl)cc1)NC(=O)[C@@H]1CCC(=O)N1)C(=O)N[C@@H](CCCN=C(N)N)C(=O)N1CCC[C@H]1C(=O)N[C@H](C)C(N)=O` (stereo in doubt), the Activity in [1] was 3.8; in [2], 165; in the experiment listed under Rattus norvegicus, 132; in [3], 149; in [4], 170; in [5] it was 158.
As to `CCNC(=O)[C@@H]1CCCN1C(=O)[C@H](CCCCNC(C)C)NC(=O)[C@H](CC(C)C)NC(=O)C(Cc1ccc2ccccc2c1)NC(=O)[C@H](Cc1ccc(O)cc1)NC(=O)[C@H](CO)NC(=O)C(Cc1ccc2ccccc2c1)NC(C)=O` (stereo in doubt), the Activity in experiment [6] is 4; in experiment [1], 3.5; in experiment [2], 146; in the experiment filed under Rattus norvegicus it was 148; in experiment [3] it was 6; in experiment [4], 26. In addition, the Activity in [5] was 133.
Consider `CC(=O)N[C@@H](Cc1ccc(Cl)cc1)C(=O)N[C@@H](Cc1cccnc1)C(=O)N[C@@H](CO)C(=O)N[C@@H](Cc1ccc(O)cc1)C(=O)NC(Cc1ccc2ccccc2c1)C(=O)N[C@@H](CC(C)C)C(=O)N[C@@H](CCCN=C(N)N)C(=O)N1CCC[C@H]1C(=O)N[C@H](C)C(N)=O` (stereo in doubt), for which the Activity in experiment [6] is 77; in experiment [1], 3.5; in [2], 152; in the experiment filed under Rattus norvegicus, 151; in experiment [3], 145; in experiment [4], 152. In addition, the Activity in experiment [5] stood at 165.

These data come from ChEMBL document CHEMBL1128487, “Reduced-size antagonists of luteinizing hormone-releasing hormone active in vitro” (1995).
